The source made the active and inactive calls. The calls are words filed in the database; no cut-off is given here.
Legend:
MM1.S [1] = assay: Induction of apoptosis in human MM1S cells assessed as late apoptotic cells at 40 nM after 48 hrs by Annexin V-FITC/propidium iodide staining-based flow cytometric analysis (reference value: 0.42%); type: functional
MV4-11 [2] = assay: Induction of apoptosis in human MV4-11 cells assessed as late apoptotic cells at 20 nM after 48 hrs by Annexin V-FITC/propidium iodide staining-based flow cytometric analysis (reference value: 5.03%); type: functional
MV4-11 [3] = assay: Induction of apoptosis in human MV4-11 cells assessed as late apoptotic cells at 320 nM after 48 hrs by Annexin V-FITC/propidium iodide staining-based flow cytometric analysis (reference value: 5.03%); type: functional
MV4-11 [4] = assay: Induction of apoptosis in human MV4-11 cells assessed as viable cells at 160 nM after 48 hrs by Annexin V-FITC/propidium iodide staining-based flow cytometric analysis (reference value: 84.1%); type: functional; conditions: MV4-11, 48 h, read-out: Activity
Histone deacetylase 11 = Histone deacetylase 11 (Homo sapiens, UniProt Q96DB2); assay: Inhibition of recombinant full length N-terminal GST-tagged human HDAC11 expressed in baculovirus expression system using Ac-peptide-AMC as substrate preincubated for 15 mins followed by substrate addition and measured after 1 hr by fluorescence assay
[5] = target: Protein deacetylase HDAC6 (Homo sapiens, UniProt Q9UBN7); assay: Inhibition of recombinant full length HDAC6 (unknown origin) using Ac-peptide-AMC as substrate preincubated for 15 mins followed by substrate addition and measured after 1 hr by fluorescence assay
[6] = target: FKBP12A/mTOR (Homo sapiens) (UniProt P62942+P42345); assay: Inhibition of human recombinant MTOR/FKBP12 expressed in mammalian expression system assessed as residual activity at 1 uM
How it was run: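 Radiometric kinase panel (99 kinases) run at 1 μM inhibitor in duplicate with [γ-33P]ATP, kinase-specific buffer and substrate at room temperature. The reaction was started with Mg/ATP and stopped with 0.5% phosphoric acid, then spotted on P30 filtermat, washed and scintillation counted. Results are expressed as % remaining activity versus DMSO control.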

MM1.S [7] = assay: Cell cycle arrest in human MM1S cells assessed as accumulation at S phase at 2.5 nM after 24 hrs by propidium iodide/RNase staining-based FACS analysis (reference value: 24.49%); type: functional
MM1.S [8] = assay: Cell cycle arrest in human MM1S cells assessed as accumulation at G2/M phase at 10 nM after 24 hrs by propidium iodide/RNase staining-based FACS analysis (reference value: 26.29%); type: functional
MM1.S [9] = assay: Cell cycle arrest in human MM1S cells assessed as accumulation at G0/G1 phase at 2.5 nM after 24 hrs by propidium iodide/RNase staining-based FACS analysis (reference value: 49.22%); type: functional
[10] = Toxicity against NOD/SCID mouse xenografted with human MM1S cells assessed as effect on body weight at 10 mg/kg, iv administered every 2 days for 5 days; type: organism-based; conditions: in vivo
How it was run: (§1)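 Female NOD/SCID mice, 5-6 weeks old, received 10^7 MM1S cells in 100 μL serum-free RPMI 1640 s.c. into the right flank. At 100-200 mm3 tumours they were randomised, 6 mice per group. Tumours were measured by caliper every 2 days. At the end, tumours were excised and weighed. Survivors are reported per group.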

MV4-11 [11] = assay: Cell cycle arrest in human MV4-11 cells assessed as accumulation at G2/M phase at 1.25 nM after 24 hrs by propidium iodide/RNase staining-based FACS analysis (reference value: 18.79%); type: functional
MV4-11 [12] = assay: Antiproliferative activity against human MV4-11 cells after 72 hrs by MTT assay; type: functional, cell-based; conditions: MV4-11, 72 h
Histone deacetylase 1 = Histone deacetylase 1 (Homo sapiens, UniProt Q13547); assay: Inhibition of recombinant full length HDAC1 (unknown origin) using Ac-peptide-AMC as substrate preincubated for 15 mins followed by substrate addition and measured after 1 hr by fluorescence assay
MV4-11 [13] = assay: Induction of apoptosis in human MV4-11 cells assessed as viable cells at 20 nM after 48 hrs by Annexin V-FITC/propidium iodide staining-based flow cytometric analysis (reference value: 84.1%); type: functional; conditions: MV4-11, 48 h, read-out: Activity
MV4-11 [14] = assay: Induction of apoptosis in human MV4-11 cells assessed as early apoptotic cells at 160 nM after 48 hrs by Annexin V-FITC/propidium iodide staining-based flow cytometric analysis (reference value: 10.7%); type: functional
MV4-11 [15] = assay: Induction of apoptosis in human MV4-11 cells assessed as late apoptotic cells at 80 nM after 48 hrs by Annexin V-FITC/propidium iodide staining-based flow cytometric analysis (reference value: 5.03%); type: functional
[16] = Toxicity against NOD/SCID mouse xenografted with human MM1S cells assessed as mouse survival at 10 mg/kg, iv administered every 2 days for 5 days; type: organism-based; conditions: in vivo; how it was run: as §1
MM1.S [17] = assay: Induction of apoptosis in human MM1S cells assessed as necrotic cells at 10 nM after 48 hrs by Annexin V-FITC/propidium iodide staining-based flow cytometric analysis (reference value: 0.32%); type: functional
MM1.S [18] = assay: Antitumor activity against human MM1S cells xenografted in NOD/SCID mouse assessed as tumor growth inhibition at 20 mg/kg, iv administered every 2 days for 5 days and measured every 2 days post last dose by caliper method relative to control; type: functional; conditions: read-out: TGI
How it was run: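 MM1S xenografts were made with 10^7 cells in 100 μL serum-free RPMI 1640, injected s.c. into the right flank of female NOD/SCID mice aged 5-6 weeks. Mice were randomized at 100-200 mm3, 6 per group. Dosing was i.v. every 2 days in saline with 2.5% DMSO and 10% cyclodextrin at pH 9. Tumours were measured by caliper every 2 days (volume = length × width² × 0.5) and weighed at the end.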

MV4-11 [19] = assay: Induction of apoptosis in human MV4-11 cells assessed as necrotic cells at 160 nM after 48 hrs by Annexin V-FITC/propidium iodide staining-based flow cytometric analysis (reference value: 0.17%); type: functional
MV4-11 [20] = assay: Cell cycle arrest in human MV4-11 cells assessed as accumulation at G2/M phase at 5 nM after 24 hrs by propidium iodide/RNase staining-based FACS analysis (reference value: 18.79%); type: functional
[21] = target: Protein deacetylase HDAC6 (Homo sapiens) (UniProt Q9UBN7); assay: Inhibition of HDAC6 in human MV4-11 cells assessed as increase in alpha-tubulin acetylation after 6 hrs by Western blot analysis; type: cell-based
How it was run: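 MV4-11 cells treated 6 h at 0.01, 0.1 or 1 μM. Whole-cell protein extracted in RIPA buffer and quantified by BCA. 30 μg protein run on SDS-PAGE and transferred to PVDF. Blocked 1 h in 5% milk, primary antibody overnight at 4 °C, HRP secondary 1 h, ECL detection. Acetyl-histone H3 and acetyl-α-tubulin probed, with GAPDH as loading control.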

MV4-11 [22] = assay: Induction of apoptosis in human MV4-11 cells assessed as necrotic cells at 80 nM after 48 hrs by Annexin V-FITC/propidium iodide staining-based flow cytometric analysis (reference value: 0.17%); type: functional
MM1.S [23] = assay: Induction of apoptosis in human MM1S cells assessed as early apoptotic cells at 40 nM after 48 hrs by Annexin V-FITC/propidium iodide staining-based flow cytometric analysis (reference value: 0.38%); type: functional

Chain of Histone deacetylase 1 (Q13547 whole entry): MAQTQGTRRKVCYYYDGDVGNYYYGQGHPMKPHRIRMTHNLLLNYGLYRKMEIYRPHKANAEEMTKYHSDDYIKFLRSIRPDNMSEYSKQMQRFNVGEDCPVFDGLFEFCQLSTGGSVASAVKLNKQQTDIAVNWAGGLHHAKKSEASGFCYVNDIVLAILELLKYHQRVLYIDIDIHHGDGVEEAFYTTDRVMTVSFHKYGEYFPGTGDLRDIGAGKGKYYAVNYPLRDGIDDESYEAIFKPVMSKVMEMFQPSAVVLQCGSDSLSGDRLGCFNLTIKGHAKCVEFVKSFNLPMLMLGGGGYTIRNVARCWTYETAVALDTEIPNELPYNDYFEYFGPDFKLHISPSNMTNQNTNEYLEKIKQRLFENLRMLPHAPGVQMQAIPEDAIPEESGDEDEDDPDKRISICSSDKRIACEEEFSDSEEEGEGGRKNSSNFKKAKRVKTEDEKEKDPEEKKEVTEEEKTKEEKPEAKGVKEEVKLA
Chain of Histone deacetylase 11 (Q96DB2 whole entry): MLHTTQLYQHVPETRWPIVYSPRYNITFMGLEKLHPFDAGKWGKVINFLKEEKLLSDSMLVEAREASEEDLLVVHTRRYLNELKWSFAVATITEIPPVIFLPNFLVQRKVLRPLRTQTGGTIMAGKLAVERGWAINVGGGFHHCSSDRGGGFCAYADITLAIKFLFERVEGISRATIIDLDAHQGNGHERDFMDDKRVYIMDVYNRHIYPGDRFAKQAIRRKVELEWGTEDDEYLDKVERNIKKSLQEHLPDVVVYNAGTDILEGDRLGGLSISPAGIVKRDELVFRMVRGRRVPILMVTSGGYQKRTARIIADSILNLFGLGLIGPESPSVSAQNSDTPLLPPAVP
Chain of Protein deacetylase HDAC6 (Homo sapiens) (Q9UBN7 whole entry): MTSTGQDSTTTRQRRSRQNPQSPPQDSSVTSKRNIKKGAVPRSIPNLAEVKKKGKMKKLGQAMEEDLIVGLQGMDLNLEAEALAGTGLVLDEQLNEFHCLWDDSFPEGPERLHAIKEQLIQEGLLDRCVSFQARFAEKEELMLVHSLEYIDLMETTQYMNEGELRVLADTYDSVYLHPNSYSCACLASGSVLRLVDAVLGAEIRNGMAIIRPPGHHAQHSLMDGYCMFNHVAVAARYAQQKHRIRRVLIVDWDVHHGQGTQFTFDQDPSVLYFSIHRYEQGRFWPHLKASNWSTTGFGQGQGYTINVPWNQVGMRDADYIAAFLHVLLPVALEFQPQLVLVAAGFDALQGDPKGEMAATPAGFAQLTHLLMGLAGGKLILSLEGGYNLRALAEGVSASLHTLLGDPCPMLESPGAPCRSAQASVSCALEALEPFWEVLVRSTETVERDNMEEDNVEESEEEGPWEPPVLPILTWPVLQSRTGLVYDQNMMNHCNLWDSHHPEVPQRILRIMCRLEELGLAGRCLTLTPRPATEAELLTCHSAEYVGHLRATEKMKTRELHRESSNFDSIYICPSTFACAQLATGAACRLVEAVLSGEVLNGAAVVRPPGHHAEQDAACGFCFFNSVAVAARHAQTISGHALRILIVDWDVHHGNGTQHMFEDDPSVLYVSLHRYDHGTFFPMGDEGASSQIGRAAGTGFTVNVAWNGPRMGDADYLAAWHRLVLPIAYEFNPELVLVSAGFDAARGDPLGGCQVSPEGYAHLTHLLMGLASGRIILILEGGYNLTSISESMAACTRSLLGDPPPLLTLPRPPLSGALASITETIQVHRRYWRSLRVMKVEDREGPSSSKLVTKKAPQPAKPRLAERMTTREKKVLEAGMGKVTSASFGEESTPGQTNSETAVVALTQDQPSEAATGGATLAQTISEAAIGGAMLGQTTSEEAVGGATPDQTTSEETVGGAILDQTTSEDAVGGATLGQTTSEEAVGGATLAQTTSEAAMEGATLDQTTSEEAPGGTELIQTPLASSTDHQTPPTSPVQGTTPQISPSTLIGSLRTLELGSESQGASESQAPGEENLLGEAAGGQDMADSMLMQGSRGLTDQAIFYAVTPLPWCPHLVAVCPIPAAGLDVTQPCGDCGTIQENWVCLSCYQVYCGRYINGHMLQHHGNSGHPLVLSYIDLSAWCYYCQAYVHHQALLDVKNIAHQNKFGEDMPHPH
Chain of Protein deacetylase HDAC6 (Q9UBN7 whole entry): as above
Chain of FKBP12A/mTOR (Homo sapiens) (P62942 2-108 limits assumed, other chains not shown): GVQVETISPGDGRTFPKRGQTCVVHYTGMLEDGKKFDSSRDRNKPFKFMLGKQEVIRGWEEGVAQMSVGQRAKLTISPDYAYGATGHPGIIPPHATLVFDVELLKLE

Q: For C[C@@H]1CN(C(=O)Nc2ccc(-c3nc(N4CCOCC4)c4cnn(CCCCCCC(=O)NO)c4n3)cc2)CCO1, which Activity (MM1.S [1]) is on record?
A: 23%

Q: What about the Activity (MV4-11 [2]) of the same compound?
A: 38.4%

Q: What about the Activity (MV4-11 [3]) of the same compound?
A: 68.3%

Q: And the viability at 0.16 µM (MV4-11 [4])?
A: 2.29%

Q: What about the IC50 (Histone deacetylase 11) of the same compound?
A: > 1000 nM

Q: What about the IC50 [5] of the same compound?
A: 1.8 nM

Q: And the inhibition [6]?
A: Active

Q: What about the Activity (MM1.S [7]) of the same compound?
A: 21.59%

Q: And the Activity (MM1.S [8])?
A: 20.43%

Q: What about the Activity (MM1.S [9]) of the same compound?
A: 52.62%

Q: What about the Activity [10] of the same compound?
A: Non-Toxic

Q: And the Activity (MV4-11 [11])?
A: 18.99%

Q: What about the IC50 (MV4-11 [12]) of the same compound?
A: 4.05 nM

Q: And the IC50 (Histone deacetylase 1)?
A: 0.19 nM

Q: What about the viability at 0.02 µM (MV4-11 [13]) of the same compound?
A: 20.6%

Q: And the Activity (MV4-11 [14])?
A: 34.7%

Q: And the Activity (MV4-11 [15])?
A: 56.5%

Q: And the Activity [16]?
A: Non-Toxic

Q: And the Activity (MM1.S [17])?
A: 0.31%

Q: And the inhibition in vivo at 20 mg/kg (MM1.S [18])?
A: 72.5%

Q: What about the Activity (MV4-11 [19]) of the same compound?
A: 1.13%

Q: And the Activity (MV4-11 [20])?
A: 13.99%

Q: And the inhibition [21]?
A: Dose-dependent effect

Q: And the Activity (MV4-11 [22])?
A: 1.86%

Q: What about the Activity (MM1.S [23]) of the same compound?
A: 4.81%
